Bioassay records from PubChem.
MITF TRPM1 HTS: activators of MITF-driven TRPM1 promoter activity in SK-MEL-5 cells | SK-MEL-5 TRPM1-promoter luciferase, 24 h; % of positive control, neutral wells = 0 | activation, % at 12.5 µM | 300,000 tested, 0.75% active | AID 588334;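 active means mean activation of at least 80% with every replicate also reaching 80%; inconclusive means mean reaches 80% but some replicate falls short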;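 further: 0% = neutral control wells and 100% = parthenolide positive control wells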
esBAF inh: blocks esBAF chromatin remodeling in mouse ES cells | Bmi1-luciferase knock-in reporter, 24 h; 100% = twice the neutral-well signal | reporter increase, % at 12.5 µM | 350,000 tested, 2% active; in the data active means activation above about 40%; inconclusive means no clear call, values can overlap the other calls;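 further: 0% = median of the plate's neutral control wells and 100% = double that signal; a rise in the Bmi1 reporter signal indicates esBAF inhibition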
XiGFP reactiv: activators of X-chromosome reactivation in mouse fibroblasts. activation, % at 7.58 µM. XiGFP mouse fibroblasts, % GFP-positive cells imaging, 3 d; cells co-treated with 5-aza-dC sensitizer; scaled so ellipticine positive control = 100%. 360,000 tested, 0.055% active. AID 743238;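 active means mean normalized replicate activation at least 10% and every replicate at or above 10%; inconclusive means only one of the two criteria met; inactive means mean below 10% and not all replicates reach 10%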;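 further: 0% = median of on-plate neutral control wells and 100% = ellipticine 6 µM median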
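System: 68-5-11 XiGFP fibroblast line; Timing: 3 days compound exposure; Compound dosing: one concentration, pinned; Benchmarks: positive control ellipticine, 6 µM final; Buffer or medium: DMEM containing 5-aza-dC.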
Wnt act: activators of Wnt/beta-catenin signaling; Wnt/beta-catenin reporter cell assay, activator, plate reader; AID 743398; activation, % at 9.35 µM; 300,000 tested, 1.2% active; in the data active means activation above about 30%, passing the limit was not always enough; inconclusive means no clear call, values can overlap the other calls;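 further: 0% = neutral control wells and 100% = positive control wells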
Vif imaging: inhibitors of HIV Vif; AID 602346; 340,000 tested, 0.35% active; HEK293T cells, Vif self-association by quenched fluorescence, imaging, 24 h; inhibition, % at 7.49 µM; in the data active means inhibition above about 50%, passing the limit was not always enough; inconclusive means no clear call, values can overlap the other calls; inactive means below about 31%
Ring1 derepress: esBAF inhibition confirmed by Ring1 de-repression; mouse ESC E14, Ring1 mRNA RT-qPCR fold change; shares compounds with esBAF inh; 550 tested, under 10 active; AID 743176; fold change at 33 µM;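 active means Ring1 gene expression raised more than 2-fold over untreated cells in both replicates at either tested dose; inconclusive means only one replicate above 2-fold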;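 further: Ring1 transcript normalised to actin housekeeping signal by TaqMan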
Fgf4 repress: confirmation of esBAF inhibitors: Fgf4 repression in mouse ESCs; shares compounds with esBAF inh; mouse ESC E14, Fgf4 mRNA qPCR fold change; hits give low values; Fgf4 expression fold change at 33 µM; 550 tested, 4% active;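 active means Fgf4 expression under 0.8 fold of control in both repeat measurements at one or both tested doses; inconclusive means under 0.8 fold in just a single repeat measurement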;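 further: Fgf4 transcript normalised to actin in duplex TaqMan qPCR; cells exposed to compound for 24 h before lysis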
esBAF Bmi1 qPCR: esBAF inhibition confirmed by Bmi1 de-repression; 550 tested, under 10 active; fold change at 33 µM; shares compounds with esBAF inh; mouse ESE14 ES cells, Bmi1 mRNA qPCR fold; hits give high values;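 active means Bmi1 expression fold change above 6 at either tested concentration, seen in replicate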;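 further: higher fold means more Bmi1 de-repression and stronger esBAF inhibition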
A549 cytotox: A549 cell cytotoxicity; shares compounds with esBAF inh; 550 tested, under 10 active; cell viability change % (negative = cytotoxic), % at 25 µM, hits read low; plate reader; call rule not given here
HepG2 cytotox SP: kills or reduces viability of HepG2 cells; shares compounds with esBAF inh; HepG2 cytotoxicity, plate reader; hits give low values; activity change, negative = inhibition, % at 25 µM; 550 tested, 4% active; AID 743189; in the data active means activity change below about -50%
HEK293 cytotox SP: cytotoxicity in HEK293 cells; shares compounds with esBAF inh; plate reader; activity change, negative = inhibition, % at 25 µM, hits read low; 550 tested, 3% active; AID 743190; in the data active means activity change below about -38%, passing the limit was not always enough
* = called active by the depositor; ? = inconclusive; / = not tested or not shown. Sampled rows, rich in hits. Any-hit rate of the full collection: about 2.6%.

SMILES	MITF TRPM1 HTS	esBAF inh	XiGFP reactiv	Wnt act	Vif imaging	Ring1 derepress	Fgf4 repress	esBAF Bmi1 qPCR	A549 cytotox	HepG2 cytotox SP	HEK293 cytotox SP
N#C/C(=C\c1ccccn1)c1ccccn1	-4	18	0	17	-11	/	/	/	/	/	/
Cc1noc(C)c1NC(=O)N[C@@H]1C=C[C@H](CC(=O)N2CCCCC2)O[C@@H]1CO	/	5	0	/	/	/	/	/	/	/	/
Cc1sc2c(c1C)CN(C(C)(C)C)CN2C(=O)c1ccccc1	1	66*	/	/	-10	1.2	0.92	1.4	8	0	0
Cc1ccc(S(=O)(=O)N[C@H]2C=C[C@H](CC(=O)O)O[C@@H]2CO)cc1	/	-10	2	/	/	/	/	/	/	/	/
CC(=O)Oc1ccc2cc(-c3ccccc3)c(=O)oc2c1	60	60*	0	15	-1	1.3	0.89	1.6	-14	-7	3
CO[C@@H]1CN(C)C(=O)c2ccc(NC(=O)c3ccc(F)cc3)cc2OC[C@@H](C)N(C(=O)CC2CC2)C[C@H]1C	/	2	0	/	/	/	/	/	/	/	/
CC1CCN(C(=O)CCc2nnc(-c3ccccc3)o2)CC1	24	74*	0	?	9	0.94	0.94	1.3	-3	-10	-6
CC(C)Cc1ccc(-c2ccc3nccn3c2)cc1	/	66*	0	15	-11	1.2	?	2	-5	-17	0
Cc1cccc(-c2noc(Cc3ccc(Cl)cc3)n2)c1	68	87*	/	-6	-3	1.2	?	1.3	-6	-16	2
CC(C)NC(=O)Nc1cccc2c1O[C@@H](CN(C)C)[C@H](C)CN(C)C2=O	/	/	0	/	/	/	/	/	/	/	/
C=CCOC(=O)C1=C[C@@H](c2ccc(C(F)(F)F)cc2)C[C@@H](OCCCCO)O1	-9	1	0	-6	20	/	/	/	/	/	/
C[C@H]1CN([C@@H](C)CO)C(=O)Cc2cc(NC(=O)c3ccncc3)ccc2O[C@H]1CN(C)Cc1ccc(C(F)(F)F)cc1	/	-2	1	/	/	/	/	/	/	/	/
O=C(Nc1ccc2oc(-c3ccccc3)nc2c1)c1cccs1	71	78*	/	/	/	0.88	?	1.9	-8	-6	-15
CN(Cc1ccccn1)C(=O)c1cc(COc2ccc(F)c(F)c2)on1	/	73*	0	2	/	1.1	0.97	1.1	-13	-13	-16
O=C(N/N=C/c1c[nH]c2ccccc12)c1ccccc1	/	30	0	6	?	/	/	/	/	/	/
c1ccc(-c2csc(Nc3cccnc3)n2)nc1	57	61*	/	/	/	1.1	1.1	1.3	-15	-14	-6
CC(=O)c1sc(Nc2ccc(Oc3ccccc3)cc2)nc1C	/	77*	0	6	1	1.2	1	1.8	-12	-13	-38
CC(=O)Nc1cc2nn(-c3ccccc3)nc2cc1C	7	8	0	22	-3	/	/	/	/	/	/
C[C@H]1CN([C@@H](C)CO)C(=O)c2cc(NC(=O)C3CCCCC3)ccc2O[C@H]1CN(C)C(=O)NC1CCCCC1	/	-2	-1	/	/	/	/	/	/	/	/
Clc1cccc(CSc2nccn2-c2ccccc2)c1	-4	5	/	-2	-15	/	/	/	/	/	/
CCNC(=O)O/N=C(\C)c1sc(-c2ccccc2)nc1C	/	63*	/	9	4	0.96	0.8	1.7	-7	-17	-18
O=C(NC1CCCCC1)c1ccc2ccccc2c1O	/	83*	0	0	-2	1.1	0.73*	1.9	-13	9	-50*
